Values without a mark were called inactive. Records with an inconclusive call do not appear. Activity calls are given as the source filed them.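 How the source made its calls, unless noted: active means cell viability at or below a set limit in both duplicate runs, the limit being the all-compound median minus 4 SD (cut at about 23% in these data, passing the limit was not always enough); inconclusive means no clear call, values can overlap the other calls; inactive means the rest.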
Experiments:
[1] = OD615 S. cerevisiae growth inhibition, permissive medium, pilot counter-assay, permissive growth control for S. cerevisiae lifespan shortening project (AID 705;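 active means growth inhibition above 25% in both replicates, a cutoff set 3 SD above the mean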); conditions: OD615, 24 h, at 10 µM, active compounds read high
Procedure, shortened: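 Test system: Saccharomyces cerevisiae strain carrying genetically modified DeaD replicative-lifespan system; buffer or medium: SC raffinose/galactose permissive medium; dosing: one dose 10 µM, DMSO 0.25% final; times: 24 h exposure, 30 °C; measured by: OD at 615 nm; read-out basis: growth inhibition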

[2] = Restrictive medium S. cerevisiae growth inhibition, OD615, pilot screen of yeast lifespan reduction project, restrictive growth control (AID 706;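 active means growth inhibition above a set limit, 3 SD over mean compound inhibition, in both replicates, cut at about 43% in these data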;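 further: modified DeaD lifespan yeast strain shifted to restrictive glucose medium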); conditions: OD615, 48 h, at 10 µM, active compounds read high
Procedure, shortened: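 material = engineered S. cerevisiae DeaD strain | buffer or medium = glucose-based CSMM-D restrictive medium | dosing = one concentration, 10 µM final, 0.25% DMSO | schedule = 4 h pre-growth plus 48 h compound exposure, 30 °C | detection = OD615 absorbance reading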

[3] = viability gain of MRP-1-high H69AR cells under doxorubicin, pilot screen, MRP-1 activator project, CellTiter-Glo, duplicate (AID 807;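 active means viability increase at or above a cutoff of the median across tested compounds plus 3 SD, cut at about 8.5% in these data, passing the limit was not always enough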;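 further: compound pretreatment 18-22 h then 72 h combined with doxorubicin; 0% = doxorubicin alone and 100% = vehicle without doxorubicin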); conditions: H69AR viability with doxorubicin, CellTiter-Glo luminescence; at 10 µM; active compounds read high
[4] = growth suppression of beta-catenin knockout HCT116, pilot screen, human colon tumor cells (AID 823); conditions: CellTiter-Glo, 60 h, at 10 µM, active compounds read low;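 further: 0% = wells killed by 20 µM Hyamine and 100% = untreated DMSO cell wells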
[5] = growth suppression of PTEN-deleted HCT116, pilot screen, cell-based, HCT116 clonal line, CellTiter-Glo (AID 824;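 active means viability at or below 27.92% in each of two runs, the all-compound median minus 4 SD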;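 further: 0% = 20 µM Hyamine control and 100% = vehicle cell control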); conditions: 60 h, at 10 µM, active compounds read low
[6] = inhibitors of the yeast RAM network, pilot screen, dse1pr::URA3 reporter, 5-FOA selection (AID 869;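 active means inhibition over a set limit, the all-compound mean plus 3 SD, in both replicate runs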;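 further: 0% = DMSO wells with no growth and 100% = 10 µM 1-NA-PP1 with full growth; RAM network block rescues cells from 5-FOA so hits raise OD615 growth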); conditions: S. cerevisiae dse1pr::URA3 5-FOA growth, OD615, 2 d; at 10 µM; active compounds read high; strain carries analog-sensitive mutant Cbk1 kinase
[7] = RAM signaling pathway blockade in yeast – S. cerevisiae, Pdr1DBD-CYC8 efflux-inhibited sensitized strain, primary screen (AID 1298;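 active means RAM network inhibition above 8.4% in each of two replicates, 3 SD over the compound average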;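 further: 0% = DMSO untreated cells without growth and 100% = 10 µM 1-NA-PP1 full growth; higher means more yeast growth rescued from 5-FOA killing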); conditions: S. cerevisiae cbk1-as DSE1-URA3 strain, 5-FOA growth OD615, 2 d; at 50 µM; active compounds read high

| SMILES | growth inhibition [1] | growth inhibition [2] | viability increase [3] | viability [4] | viability [5] | inhibition [6] | RAM network inhibition [7] |
| --- | --- | --- | --- | --- | --- | --- | --- |
| COc1cccc(-c2cc(C(=O)Nn3cnnc3)c3ccccc3n2)c1 | -12.2% | -11.8% | -3.9% | 92.5% | 94.6% | 1.52% | 3.38% |
| COc1ccccc1CCNC(=O)c1cnn2c(C(F)F)cc(C)nc12 | -0.75% | 11.3% | -0.37% | 103% | 97.7% | -0.1% | 4.32% |
| CCOC(=O)CN1CC23C=CC(O2)C(C(=O)Nc2ccc4c(c2)OCO4)C3C1=O (stereo not drawn) | -0.14% | 3.22% | -1.01% | 107% | 103% | 2.71% | 1.23% |
| CCCc1cc(C(=O)Nc2ccc(C)cc2)no1 | -3.58% | -5.4% | -0.63% | 101% | 97.6% | 1.32% | 1.86% |
| O=C1CCc2cc(S(=O)(=O)N3CCCC3C(=O)N3CCN(c4ccccc4)CC3)ccc2N1 (stereo not drawn) | -10.3% | -12.1% | -3.91% | 105% | 85% | 3.67% | 4.76% |
| Cc1ccc(C)c(-n2c(Cc3cc(=O)[nH]c(=O)[nH]3)nnc2SC(C)C)c1 | 0.205% | 11.1% | -3.19% | 97.7% | 89.9% | 1.74% | 0.84% |
| CCN1CCN(C(=O)C2CCN(S(=O)(=O)c3cccc4cccnc34)CC2)CC1 | -6.23% | 2.11% | -0.43% | 108% | 96.3% | 2.33% | 0.98% |
| Cc1ccc(Nc2nc(N3CCOCC3)nc(N3CCOCC3)n2)cc1 | -16.7% | -7.55% | -2.57% | 64.2% | 65.7% | 1.06% | 2.07% |
| CC(C)c1ccc(C2CC(=O)N3CN(C)CSC3=C2C#N)cc1 (stereo not drawn) | 4.19% | 25% | -4.3% | 91.4% | 93.9% | 1.75% | -0.52% |
| O=C(Nc1ccccc1)N(CCCN1CCOCC1)Cc1cccs1 | -1.32% | 9.1% | -3.05% | 96.3% | 93.9% | 2.5% | 0.88% |
| O=C(NCc1cn2ccsc2n1)c1c(F)cccc1Cl | -10.2% | -8.81% | 1.01% | 107% | 99.6% | 0.93% | 2.61% |
| CCOc1ccc(Cn2nnc(C(=O)NCCc3ccccc3)c2N)cc1 | 1.4% | 2.79% | 10.7% (active) | 96.9% | 89.9% | 2.5% | 4.53% |
| Cc1csc2nc(CNC(=O)C3CC=CCC3C(=O)O)cn12 (stereo not drawn) | -3.37% | 16.7% | -2.9% | 93.7% | 94% | 2.62% | -0.42% |
| Cn1c(Cn2c(=O)sc3ccccc32)nnc1SCC(=O)NCC1CCCO1 (stereo not drawn) | -6.81% | -7.68% | -1.15% | 99.3% | 90% | 0.85% | 2.22% |
| O=C(O)C1C2C=CC(C2)C1C(=O)NCCc1cccc(Cl)c1 (stereo not drawn) | -2.6% | 3.11% | -1.41% | 104% | 94.7% | 0.045% | 2.92% |
| COc1ccc(-c2noc(-c3cccc(OC)c3OC)n2)cc1OC | -8.92% | -10.4% | -1.07% | 102% | 94.3% | 2.87% | 2.97% |
| CCOc1ccccc1N1CCN(C(=O)c2cc(C)oc2C)CC1 | -10.5% | -5.64% | -3.37% | 89.2% | 93.9% | 0.04% | 0.7% |
| O=C(Nc1cnc2ccccc2c1)c1ccncc1 | -8.13% | -8.73% | -2.98% | 99.7% | 87.1% | 2.08% | 1.19% |
| CC(c1ccc(Br)cc1)N1CC23C=CC(O2)C(C(=O)O)C3C1=O (stereo not drawn) | 0.305% | 6.24% | -0.16% | 102% | 99.7% | 1.27% | -1.25% |
| CC1CCN(CCCNC(=O)c2cc3c(=O)n(C)c4ccccc4c3n2C)CC1 | 0.225% | -4.35% | -5.04% | 43.1% | 50% | -0.26% | 1.43% |
| N#CC1=C(SCC(=O)Nc2ccccc2)NC(=O)CC1c1ccc(O)cc1 (stereo not drawn) | -15.2% | -10.5% | -2.43% | 91.4% | 86.5% | 1.42% | -0.69% |
| CCOC(=O)c1c(NC(=O)c2cc(C3CC3)on2)sc(C(C)=O)c1C | -3.19% | 0.635% | -1.49% | 104% | 93.3% | 1.64% | -0.58% |
| O=C(c1ccc(CS(=O)(=O)c2ccc(Br)cc2)o1)N1CCN(c2ncccn2)CC1 | -4.05% | -7.28% | -4.3% | 86.2% | 96% | 1.94% | 3.64% |
| CCCc1cc(C(=O)N(C2CCCCC2)C2CCCCC2)no1 | 4.36% | 14.7% | -5.51% | 74.5% | 80.8% | 1.57% | 6.03% |

Reference: PubChem BioAssay
